# ChEMBL document CHEMBL1141245, “Discovery of novel 1-arylmethyl pyrrolidin-2-yl ethanol amines as calcium-sensing receptor antagonists” (Bioorg Med Chem Lett, 2005)
# Molecular target: T1, Extracellular calcium-sensing receptor (Homo sapiens, UniProt P41180)
# T1 sequence (P41180 whole entry): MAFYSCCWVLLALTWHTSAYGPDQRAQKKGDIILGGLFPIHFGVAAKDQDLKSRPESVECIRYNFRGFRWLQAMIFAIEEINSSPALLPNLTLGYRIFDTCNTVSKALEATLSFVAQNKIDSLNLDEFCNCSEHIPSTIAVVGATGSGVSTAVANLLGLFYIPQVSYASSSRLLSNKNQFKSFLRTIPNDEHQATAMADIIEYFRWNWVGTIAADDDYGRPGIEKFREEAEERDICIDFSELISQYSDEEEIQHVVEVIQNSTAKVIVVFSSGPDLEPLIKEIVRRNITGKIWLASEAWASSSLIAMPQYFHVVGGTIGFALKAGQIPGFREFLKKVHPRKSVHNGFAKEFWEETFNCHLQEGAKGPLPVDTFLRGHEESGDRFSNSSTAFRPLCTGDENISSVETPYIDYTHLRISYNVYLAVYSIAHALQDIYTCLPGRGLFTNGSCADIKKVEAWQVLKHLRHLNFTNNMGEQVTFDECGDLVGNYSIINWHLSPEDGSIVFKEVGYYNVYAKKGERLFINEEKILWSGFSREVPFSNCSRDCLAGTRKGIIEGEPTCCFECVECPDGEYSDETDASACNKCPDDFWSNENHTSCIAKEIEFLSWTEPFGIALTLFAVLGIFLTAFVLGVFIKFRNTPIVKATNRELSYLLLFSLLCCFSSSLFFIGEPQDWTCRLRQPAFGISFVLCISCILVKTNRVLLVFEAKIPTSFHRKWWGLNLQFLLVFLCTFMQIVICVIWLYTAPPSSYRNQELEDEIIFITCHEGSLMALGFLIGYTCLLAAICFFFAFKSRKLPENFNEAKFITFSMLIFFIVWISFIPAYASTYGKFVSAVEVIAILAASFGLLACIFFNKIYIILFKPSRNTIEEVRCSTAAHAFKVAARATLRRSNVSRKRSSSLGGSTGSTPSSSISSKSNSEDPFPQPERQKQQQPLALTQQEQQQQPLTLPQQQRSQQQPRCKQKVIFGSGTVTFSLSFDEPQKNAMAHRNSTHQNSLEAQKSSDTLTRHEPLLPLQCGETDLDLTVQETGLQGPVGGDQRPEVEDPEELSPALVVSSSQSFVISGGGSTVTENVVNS
# Test: Inhibition of intracellular calcium release in human TT cells containing calcium-sensing receptor by FLIPR
# Type: functional, cell-based
# Summary of the method: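 Fluorescence-based intracellular Ca2+ mobilization, read on FLIPR, in human TT cells carrying endogenous calcium-sensing receptor. IC50 values are means of two experiments.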
row,SMILES,IC50
1,CC(C)(Cc1ccc2ccccc2c1)NC[C@@H](O)COc1cccc(Cl)c1C#N,50 nM
2,CC(C)(Cc1ccc2ccccc2c1)NC[C@@H](O)[C@H]1CCCN1Cc1ccccc1[N+](=O)[O-],160 nM
3,CC(C)(Cc1ccc(F)cc1)NC[C@@H](O)CSc1cccc(Cl)c1Cl,6180 nM
4,CC(C)(Cc1ccc2ccccc2c1)NC[C@@H](O)[C@H]1CCCN1Cc1cccc(F)c1O,140 nM
5,CC(C)(Cc1ccc2ccccc2c1)NC[C@@H](O)[C@H]1CCCN1Cc1ccc([N+](=O)[O-])cc1,790 nM
6,CC(C)(Cc1ccc2ccccc2c1)NC[C@@H](O)[C@H]1CCCN1Cc1cccc(C#N)c1,190 nM
7,CC(C)(Cc1cc2ccccc2s1)NC[C@H](O)COc1ccccc1C#N,60 nM
8,CC(C)(Cc1csc2ccccc12)NC[C@@H](O)[C@H]1CCCN1Cc1cccc(C#N)c1,1000 nM
9,CC(C)(Cc1ccccc1)NC[C@H](O)COc1ccccc1S(C)(=O)=O,9430 nM
10,CC(C)(Cc1ccc2ccccc2c1)NC[C@H](O)COc1cccc(Cl)c1C#N,50 nM
11,CC(C)(Cc1cc2ccccc2s1)NC[C@@H](O)[C@H]1CCCN1Cc1cccc(C#N)c1,270 nM
12,CC(C)(Cc1ccc2ccccc2c1)NC[C@@H](O)[C@H]1CCCN1Cc1ccccc1C#N,340 nM
13,CC(C)(Cc1ccc2ccccc2c1)NC[C@@H](O)[C@H]1CCCN1Cc1cccc(C(=O)O)c1,6840 nM
14,CC(C)(Cc1ccc2ccccc2c1)NC[C@@H](O)[C@H]1CCCN1Cc1ccccc1O,970 nM
15,CC(C)(Cc1ccc2ccccc2c1)NC[C@@H](O)[C@H]1CCCN1Cc1cccc(Br)c1,1570 nM
16,CC(C)(Cc1cc2ccccc2[nH]1)NC[C@H](O)COc1ccccc1C#N,100 nM
17,N#Cc1c(Cl)cccc1OC[C@H](O)CNCCc1ccc2ccccc2c1,3860 nM
18,CC(C)(Cc1nc2ccccc2[nH]1)NC[C@@H](O)[C@H]1CCCN1Cc1cccc(C#N)c1,2840 nM
19,COc1ccc(CC(C)(C)NCC(O)COc2ccc(S(C)(=O)=O)c(C)c2)cc1 (centres undefined),11400 nM

# More lines, now with the values ahead:
row,IC50,SMILES
1,600 nM,CC(C)(Cc1ccc(F)cc1)NC[C@@H](O)COc1cccc(Cl)c1C#N
2,250 nM,CC(C)(Cc1ccc2ccccc2c1)NC[C@@H](O)[C@H]1CCCN1Cc1ccc(C#N)cc1
3,880 nM,CC(C)(Cc1ccc2ccccc2c1)NCCCOc1cccc(Cl)c1C#N
4,1270 nM,CC(C)(Cc1ccc2ccccc2c1)NC[C@H](O)[C@H]1CCCN1Cc1ccccc1C#N
5,1160 nM,CC(C)(Cc1ccc2ccccc2c1)NC[C@@H](O)[C@H]1CCCN1Cc1cccc(O)c1
6,1560 nM,COc1cccc(CN2CCC[C@@H]2[C@H](O)CNC(C)(C)Cc2ccc3ccccc3c2)c1O
7,4600 nM,N#Cc1c(Cl)cccc1OC[C@H](O)CNc1ccc2ccccc2c1
8,360 nM,CC(C)(Cc1ccc2ccccc2c1)NC[C@@H](O)[C@H]1CCCN1Cc1cccc(F)c1F
9,3300 nM,CC(C)(Cc1ccc(F)cc1)NC[C@@H](O)COc1ccc(OC(F)(F)F)cc1
10,750 nM,CC(C)(Cc1ccc2ccccc2c1)NC[C@@H](O)[C@H]1CCCN1Cc1cccc(F)c1
11,1390 nM,COc1ccc(CC(C)(C)NC[C@H](O)COc2cccc(OC)c2)cc1
12,240 nM,CC(C)(Cc1ccc2ccccc2c1)NC[C@@H](O)[C@H]1CCCN1Cc1cccc(Cl)c1C#N
13,1190 nM,COc1cccc(CN2CCC[C@@H]2[C@H](O)CNC(C)(C)Cc2ccc3ccccc3c2)c1
14,2670 nM,COc1ccc(CC(C)(C)NC[C@@H](O)[C@H]2CCCN2Cc2cccc(C#N)c2)cc1
15,270 nM,CN(C[C@@H](O)COc1cccc(Cl)c1C#N)C(C)(C)Cc1ccc2ccccc2c1
16,140 nM,CC(C)(Cc1ccc2ccccc2c1)NC[C@@H](O)[C@H]1CCCN1Cc1cccc([N+](=O)[O-])c1O
17,140 nM,CC(C)(Cc1ccc2ccccc2c1)NC[C@@H](O)[C@H]1CCCN1Cc1cccc([N+](=O)[O-])c1
18,1350 nM,CC(C)(Cc1nc2ccccc2s1)NC[C@@H](O)[C@H]1CCCN1Cc1cccc(C#N)c1
19,30 nM,CC(C)(Cc1ccc2ccccc2c1)NC[C@@H](O)COc1ccccc1C#N
20,8430 nM,CC(C)(Cc1ccc2ccccc2c1)NC[C@@H](O)[C@H]1CCCN1C(=O)c1cccc(C#N)c1
21,2470 nM,CC(C)(Cc1ccc2ccccc2c1)NC[C@@H](O)[C@H]1CCCN1Cc1cccc(-c2ccccc2)c1
22,440 nM,CC(C)(Cc1cc2ccccc2[nH]1)NC[C@@H](O)[C@H]1CCCN1Cc1cccc(C#N)c1

# Molecular target: T2, Extracellular calcium-sensing receptor (Rattus norvegicus, UniProt P48442)
# T2 sequence (P48442 whole entry): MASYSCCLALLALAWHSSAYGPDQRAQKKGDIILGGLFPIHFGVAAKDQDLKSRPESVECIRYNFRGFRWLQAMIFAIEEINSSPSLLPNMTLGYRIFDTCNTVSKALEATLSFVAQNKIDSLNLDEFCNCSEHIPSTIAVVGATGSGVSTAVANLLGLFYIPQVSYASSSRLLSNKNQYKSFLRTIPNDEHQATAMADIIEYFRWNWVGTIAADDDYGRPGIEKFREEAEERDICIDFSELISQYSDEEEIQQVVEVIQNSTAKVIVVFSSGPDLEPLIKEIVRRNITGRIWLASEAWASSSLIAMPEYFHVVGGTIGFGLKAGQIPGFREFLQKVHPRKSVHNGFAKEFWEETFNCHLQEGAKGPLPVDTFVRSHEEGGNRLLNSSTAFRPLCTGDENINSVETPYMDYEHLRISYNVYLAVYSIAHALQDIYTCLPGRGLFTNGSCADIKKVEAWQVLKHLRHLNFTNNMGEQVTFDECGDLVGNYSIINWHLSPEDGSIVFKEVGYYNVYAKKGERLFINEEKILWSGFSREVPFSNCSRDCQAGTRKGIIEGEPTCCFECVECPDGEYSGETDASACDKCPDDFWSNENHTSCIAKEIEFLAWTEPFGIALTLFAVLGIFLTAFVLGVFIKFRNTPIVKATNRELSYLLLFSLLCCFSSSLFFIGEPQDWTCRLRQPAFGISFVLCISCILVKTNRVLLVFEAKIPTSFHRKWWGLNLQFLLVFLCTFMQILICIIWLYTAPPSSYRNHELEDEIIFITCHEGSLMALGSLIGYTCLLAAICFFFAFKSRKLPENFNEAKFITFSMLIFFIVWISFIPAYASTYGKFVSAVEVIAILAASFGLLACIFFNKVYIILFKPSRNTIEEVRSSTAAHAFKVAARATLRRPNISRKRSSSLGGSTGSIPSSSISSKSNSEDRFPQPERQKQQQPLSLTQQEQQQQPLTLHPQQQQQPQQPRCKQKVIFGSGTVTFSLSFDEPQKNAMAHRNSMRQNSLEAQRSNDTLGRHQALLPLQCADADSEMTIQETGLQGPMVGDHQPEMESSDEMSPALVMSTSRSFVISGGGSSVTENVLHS
# Test: Inhibition of extracellular calcium-induced inositol triphosphate generation in rat MTC cells expressing calcium-sensing receptor
# Type: functional, cell-based
row,IC50,SMILES
1,530 nM,CC(C)(Cc1ccc2ccccc2c1)NC[C@@H](O)COc1cccc(Cl)c1C#N
2,2560 nM,CC(C)(Cc1ccc2ccccc2c1)NC[C@@H](O)[C@H]1CCCN1Cc1cccc(F)c1O
3,2200 nM,CC(C)(Cc1ccc2ccccc2c1)NC[C@@H](O)[C@H]1CCCN1Cc1cccc(C#N)c1
